Env fusion inh: inhibitors of HIV Env-mediated cell fusion; HeLa-JRFL Env/CEM21 cell fusion, luciferase; inhibition, % at 12.3 µM; 1.1% of 360,000 active;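 active means mean replicate inhibition score of at least 50 and every replicate individually at or above 50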;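 further: 0% = plate neutral controls and 100% = maraviroc near 300 nM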
INS-1E GSIS act: primary screen for activators of insulin secretion dependent on glucose, INS-1E cells, GLuc reporter luminescence; INS-1E GLuc reporter insulin secretion, 2-3 h; activation, % at 16.6 µM; 0.61% of 370,000 active;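 active means lowest replicate activation of at least 40%, so every replicate reaches that level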;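 further: 0% = median of neutral control wells and 100% = median of IBMX positive control wells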
Cneo AK release: causes C. neoformans cell lysis; adenylate kinase release luminescence, 4 h; normalised: neutral wells 0, clomiphene wells 100; lysis activity, % at 15 µM; 0.2% of 360,000 active;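 active means mean lysis activity across replicates of at least 80%, whatever share of replicates individually reach that level; inactive means mean lysis activity below 80%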
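Test system: log-phase Cryptococcus neoformans yeast cells; Quantity: yeast cell density of 5 × 10^6 cells/mL; Buffer or medium: YPD; Doses: single compound concentration per well; Timing: 4 h at 37 °C static, read 1 h later; Measured by: AK luminescence; Read-out basis: lysis from increased AK signal; Control set: Clomiphene as positive control.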
PAX8 reporter: PAX8 transcriptional activity inhibition | RMG-I TPO-luciferase reporter, SteadyGlo, 24 h | inhibition, % at 12.6 µM | 1.2% of 360,000 active | AID 652154;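 active means mean replicate inhibition at least 60% with every replicate also reaching 60%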;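 further: luciferase light reporting Pax8 driven TPO promoter activity; plate controls were median of neutral control wells for no effect and mitoxantrone controls for full effect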
dFosB act-1: mouse delta FosB homodimer activation. P13346. purified delta FosB, TAMRA-CDK5 oligo fluorescence polarization; percent of positive-control signal above neutral wells. activation, % at 25 µM. 0.99% of 340,000 active. AID 493131;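 active means mean activation above about 17%, with every replicate also reaching it, limit read from the data, passing the limit was not always enough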
CDK5 inh: CDK5/p35 (human) kinase inhibition. inhibition, % at 10 µM. AID 488839. Recombinant CDK5/p35, ADP-Glo luminescence, 60 min. 0.01% of 330,000 active;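 active means highest replicate inhibition of at least 50% and at least 75% of replicates reaching 50%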;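 further: plate controls were DMSO neutral control for no effect and GW8510 at 10 µM for full effect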
Target sequence (Q00535 whole entry, looked up): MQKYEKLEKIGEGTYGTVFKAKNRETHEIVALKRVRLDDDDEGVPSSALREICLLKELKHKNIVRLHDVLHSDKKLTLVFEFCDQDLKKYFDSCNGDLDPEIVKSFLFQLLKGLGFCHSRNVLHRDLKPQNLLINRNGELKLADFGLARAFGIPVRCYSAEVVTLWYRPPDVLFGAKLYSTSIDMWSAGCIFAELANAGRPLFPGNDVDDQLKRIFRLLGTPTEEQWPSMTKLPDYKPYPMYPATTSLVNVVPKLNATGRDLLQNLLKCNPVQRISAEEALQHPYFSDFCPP
Target sequence (Q15078 whole entry, looked up): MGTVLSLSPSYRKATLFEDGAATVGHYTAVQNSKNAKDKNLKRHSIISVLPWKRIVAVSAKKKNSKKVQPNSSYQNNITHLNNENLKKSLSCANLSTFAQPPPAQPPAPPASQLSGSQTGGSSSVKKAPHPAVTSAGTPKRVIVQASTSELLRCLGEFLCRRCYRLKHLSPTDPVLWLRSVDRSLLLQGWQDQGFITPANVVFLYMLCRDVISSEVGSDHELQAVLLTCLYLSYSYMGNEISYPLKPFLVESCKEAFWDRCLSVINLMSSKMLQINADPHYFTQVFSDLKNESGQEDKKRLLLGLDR
dFosB act-2: delta FosB (mouse) homodimer activation. activation, % at 24.9 µM. purified delta FosB, TAMRA-CDK5 oligo fluorescence polarization; normalised: neutral wells 0, positive control 100. shares compounds with dFosB act-1. 2,400 tested, under 10 active;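 active means highest replicate activation at or above 34% and every replicate reaching that threshold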;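 further: higher polarization means more probe DNA bound by delta FosB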
Starred values were filed as active, the others as inactive; ? = inconclusive; . = no result shown; [ ] = another dose, or the depositor's remark. In the library only some 2.9% were active in any assay of this set; here they are far more common.

SMILES	Env fusion inh	INS-1E GSIS act	Cneo AK release	PAX8 reporter	dFosB act-1	CDK5 inh	dFosB act-2
O=C(C[C@@H]1CC[C@@H]2[C@H](COC[C@H](O)CN2C(=O)c2ccncc2)O1)NC1CCC1	-7[16.7 µM]	-2	-3	-23	.	.	.
CCOc1ccccc1-c1nc(-c2ccc(NC(=O)Cc3ccc(OC)cc3)cc2)no1	.	.	0	.	25*	0	0
O=C(COC(=O)c1ccccc1O)Nc1cccc2ccccc12	.	7	-2	3	39*	-1	-2
COCCn1c(SCC(=O)c2c(N)n(C3CC3)c(=O)[nH]c2=O)nnc1-c1ccc(Cl)cc1	.	-1	-2	0	21*	-1	1
O=C(Cc1ccccn1)N[C@H]1CC[C@@H](CCn2cc(-c3ccccc3)nn2)O[C@H]1CO	-1[16.7 µM]	11	3	7	.	.	.
C[C@@H]1CN([C@H](C)CO)C(=O)c2cccc(NS(=O)(=O)c3ccc(F)cc3)c2O[C@@H]1CN(C)Cc1ccc2c(c1)OCO2	.	32	-2	-1	.	.	.
COc1ccc(OCc2nnc(NC(=O)Nc3ccc(F)cc3)s2)cc1	23	31	-1	-2	73*	-1	-1
CCC(=O)N1[C@@H](CO)[C@@H](c2ccc(-c3ccc(F)cc3)cc2)[C@@H]1CNC(C)=O	.	-10	0	9	.	.	.
COc1ccc(C2CC(c3ccccc3)=NN2C(=O)COC(=O)c2cc(S(=O)(=O)N3CCOCC3)ccc2Cl)cc1 (stereo not given)	.	11	.	21	30*	0	2
O=C(Cn1c2ccccc2c(=O)c2ccccc21)Nc1cccc(F)c1	8	-2	.	-7	37*	-1	4
COc1ccccc1C(=O)Nc1ccc2c(c1)C(=O)N(C)C[C@H](OC)[C@H](C)CN(C)[C@H](C)CO2	.	-1	.	-8	.	.	.
Cc1cc(NC(=O)CSc2nnc(Nc3ccccc3C)s2)no1	12	9	.	18	62*	0	0
Cc1ccccc1NC(=O)CSc1nnc(NC(=O)c2ccco2)s1	-22	6	1	-6	39*	0	0
Cc1c(C2=CCN(S(=O)(=O)c3ccc(Br)cc3)CC2)c2ccccc2n1C	7	-21	.	1	32*	2	-8
Cc1noc(C)c1NC(=O)N(C)C[C@@H]1Oc2c(cccc2N(C)C)C(=O)N([C@@H](C)CO)C[C@@H]1C	-7[16.7 µM]	20	-4	-4	.	.	.
C=CCn1c(=S)[nH]c2cc(-c3ccccc3)sc2c1=O	25	-2	-1	-51	40*	0	2
CCN(CC)CCN(C(=O)c1ccc2c(c1)CCCC2)c1nc2ccc(C)cc2s1	9	-27	0	-12	11	-1	.
Cc1c(-c2cc(Br)ccc2O)nc2cc3c(cc2c1C)OCO3	-33	4	1	-65	24*	0	5
Cc1cc(C)c(NC(=O)Cn2nnc(C(=O)NCc3cccs3)c2N)c(C)c1	-37	.	1	14	12	-2	.
O=C(CSc1nc2ccccc2c(=O)n1-c1ccc(Cl)cc1)c1ccco1	.	.	-2	.	53*	0	3
COc1cc(/C=N/NC(=O)c2cccnc2)ccc1OCC(=O)Nc1c(C)cc(C)cc1C	3	9	-1	17	26*	0	6
O=C(Nc1ccccc1)c1nc[nH]c1C(=O)NCCNC(=O)c1[nH]cnc1C(=O)Nc1ccccc1	33	.	-5	39	37*	2	5
CCN(CC(=O)Nc1ccc(NC(C)=O)cc1)C(=O)/C=C/c1cn(-c2ccccc2)nc1-c1ccc(F)cc1	-46	-6	.	10	21*	-1	1
COc1ccc(CC(=O)Nc2ccc(-c3noc(-c4cc(OC)c(OC)c(OC)c4)n3)cc2)cc1	.	.	0	.	21*	0	11
CCCC#Cc1ccc2c(c1)O[C@H](CN(C)C)[C@H](C)CN([C@@H](C)CO)S2(=O)=O	-35[16.7 µM]	10	2	-20	.	.	.
SMILES	Env fusion inh	INS-1E GSIS act	Cneo AK release	PAX8 reporter	dFosB act-1	CDK5 inh	dFosB act-2
C[C@H](CO)N1C[C@H](C)[C@@H](CN(C)C(=O)CN(C)C)Oc2cc(Br)ccc2S1(=O)=O	20[16.7 µM]	4	-2	.	.	.	.
O=C(Cc1ccccn1)N[C@@H]1CC[C@@H](CC(=O)N2CCCCC2)O[C@H]1CO	23[16.7 µM]	3	-1	1	.	.	.
CCCN1C(=O)C(O)(CC(=O)c2cccc(OC)c2)c2ccccc21 (stereo not given)	.	-28	0	.	-9	0	.
O=C(Nc1ccncc1)c1cccc2ccccc12	6	-2	-3	6	-3	1	.
C[C@@H]1CCCCO[C@H](CN(C)Cc2ccc(C(F)(F)F)cc2)[C@@H](C)CN([C@@H](C)CO)C(=O)c2cc(NC(=O)Nc3ccc(C(F)(F)F)cc3)ccc2O1	?	-18	46	3	.	.	.
Cc1ccc(NC(=O)Nc2ccc3c(c2)C(=O)OC3)cc1Cl	3	-33	-1	-24	29*	0	3
COc1cc(COCC(O)CN2CCN(CCN3C(=O)c4cccc5cccc(c45)C3=O)CC2)cc(OC)c1OC (stereo not given)	-62	16	.	-5	37*	2	1
CCOC(=O)c1ccc(NC(=O)C(=O)NCc2ccc(/C=C(/C#N)C(=O)NCCOC)o2)cc1	9	1	.	5	23*	0	-2
CO[C@@H]1CN(C)C(=O)c2ccc(NS(=O)(=O)CC(F)(F)F)cc2OC[C@@H](C)NC[C@@H]1C	-15[16.7 µM]	1	-1	50	.	.	.
Cn1nc(-c2ccc(C(=O)Nc3cccc(Cl)c3)cc2)c2ccccc2c1=O	-89	.	1	.	40*	0	1
Nc1nonc1-n1nnc(C(=O)N/N=C/c2ccccc2Cl)c1CSc1ccccc1	-5	11	-1	10	.	.	.
O=C(c1cc(-c2ccc(Cl)cc2)on1)N1CCOCC1	-98	16	-7	.	-7	-2	.
CCOC(=O)c1sc2nc(C)[nH]c(=S)c2c1C	-47	-6	.	-22	21*	-1	3
Cc1cccc(N2C(=O)C(Cl)=C(N3CCOCC3)C2=O)c1	-3	4	-4	2	-2	2	.
CCOc1ccc(S(=O)(=O)N(C)c2ccc(OCC(=O)N3c4ccc(C)cc4C4CN(C)CCC43)cc2)cc1 (stereo not given)	-27	-28	1	15	34*	-2	3
O=C(CSc1nc2c([nH]c3ccccc32)c(=O)n1-c1ccccc1)N1CCOCC1	-15	10	0	19	-3	-2	.
CC(=O)Nc1ccc(NC(=O)c2ccc(N(Cc3ccccc3C)S(C)(=O)=O)cc2)cc1	2	0	.	-3	20*	0	5

Bioassay records as filed in PubChem.
